Data from PubChem BioAssay AID561 (The Scripps Research Institute Molecular Screening Center, 2006).
The campaign covered roughly 65,000 compounds. About 280 (0.43%) were called active. This is one part of a sample in which actives are shown more often than they occur.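 The calls were made as follows: active = inhibition above the mean of all tested compounds plus 3 SD (cut at about 52% in these data); inactive = the rest.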

These compounds were tested against Nuclear receptor ROR-alpha (Homo sapiens) (UniProt P35398) (assay: inhibitors of orphan receptor RORA, primary screen, cell-based, luminescence (AID 561)). Conditions: CHO-K1 Gal4-RORA LBD luciferase reporter, at 10 µM, active compounds read high.
Sequence of Nuclear receptor ROR-alpha (Homo sapiens) (P35398 whole entry, looked up, the tested form may be a part): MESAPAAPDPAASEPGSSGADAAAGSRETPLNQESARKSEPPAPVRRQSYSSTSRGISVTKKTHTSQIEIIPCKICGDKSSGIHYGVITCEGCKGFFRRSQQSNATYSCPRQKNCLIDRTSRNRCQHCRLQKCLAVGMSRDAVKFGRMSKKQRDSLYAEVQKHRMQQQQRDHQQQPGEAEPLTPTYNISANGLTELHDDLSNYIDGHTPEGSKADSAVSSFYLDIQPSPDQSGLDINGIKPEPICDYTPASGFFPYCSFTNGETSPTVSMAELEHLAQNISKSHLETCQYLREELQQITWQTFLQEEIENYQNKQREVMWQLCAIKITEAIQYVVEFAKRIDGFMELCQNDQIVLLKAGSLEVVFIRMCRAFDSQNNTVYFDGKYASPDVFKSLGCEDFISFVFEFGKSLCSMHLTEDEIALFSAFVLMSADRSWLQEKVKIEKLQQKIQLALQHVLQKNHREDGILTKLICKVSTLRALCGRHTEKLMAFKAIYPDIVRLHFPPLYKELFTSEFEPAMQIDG
In short: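 System: transiently transfected CHO-K1 cells, Gal4-DBD/human RORA-LBD fusion plus 5xGal4-luciferase reporter. Doses: one dose of 10 µM final. Timing: 20 h compound treatment, 37 °C. Measured by: luminescence. Evaluation: % inhibition of basal luciferase versus +RORA/-RORA DMSO controls. Benchmarks: mock-transfected cells as 100%, +RORA DMSO cells as 0%. Replicates: single test per compound.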
`CCCN(CCC)CCNC(=O)c1cc2c(C)nc3ccccc3c2o1` was tested, and the inhibition was -1.5% (inactive).
`CC(=O)c1cnc(Nc2nc(C)c3cc(C)ccc3n2)nc1C` was tested, and the inhibition was 26.5% (inactive).
`CSc1ccc(NC(=O)N2CC(C)OC(C)C2)cc1` (stereo not given) was tested, and the inhibition was 9.2% (inactive).
`CC(=O)Nc1ccc(-c2nn3c(C)nnc3s2)cc1C` was tested, and the inhibition was 10.7% (inactive).
With `Cc1ccc(Cn2ccc(NC(=O)C3C4CCC(C4)C3C(=O)O)n2)cc1` (stereo not given) the inhibition was -14.2% (inactive).
`CC(C)CCNc1nc(N2CCCC2)c2c(c1C#N)CCN(C)C2` was tested, and the inhibition was -5.2% (inactive).
In the case of `O=C(Nc1ccc(Cl)cc1)c1ccsn1`, the inhibition is reported as -59.5% (inactive).
For `CCOC(=O)CSc1nncc2ccc(OC)c(OC)c12`, the inhibition was 21% (inactive).
`COc1ccc(C(=O)Nc2nncs2)c(OC)c1` was tested, and the inhibition was -62.9% (inactive).
`O=C(CC1OC(=O)c2ccccc21)NC1CCCCC1` (stereo not given) was tested, and the inhibition was 7.6% (inactive).
With `Cc1cccc(OCc2nnc(SCc3nc4cc(C(F)(F)F)ccc4c(=O)[nH]3)o2)c1` the inhibition was 16.5% (inactive).
In the case of `CC(=O)Nc1cccc(-c2cnc3ccccc3n2)c1`, the inhibition is reported as -72.9% (inactive).
For `CC(=O)Nc1ccn(Cc2c(F)cccc2Cl)n1`, the inhibition was -27.2% (inactive).
In the case of `CN(C)/C=C/c1c(C#N)c(=O)ncn1Cc1ccccc1`, the inhibition is reported as 15.5% (inactive).
For `C(=C\c1ccccc1)/CSc1nnc(-c2cccnc2)n1Cc1ccco1`, the inhibition was -2.8% (inactive).
In the case of `Cn1c(-c2ccco2)nc2cc3ccccc3cc21`, the inhibition is reported as 68.8% (active).
In the case of `O=C(NCc1ccc2c(c1)OCO2)c1ccc2c(c1)C(=O)N(CC1CCCO1)C2=O` (stereo not given), the inhibition is reported as 4.9% (inactive).
For `COC(=O)C(C)C1Sc2ccccc2NC1=O` (stereo not given), the inhibition was 13.2% (inactive).
With `Cc1ccc(NC(=O)NCC(c2cccnc2)N2CCOCC2)cc1` (stereo not given) the inhibition was 20.8% (inactive).
For `COc1ccc(OC)c(Nc2nc(-c3ccc(O)c(O)c3)cs2)c1`, the inhibition was 74.4% (active).
`OCCCN1c2ccccc2Nc2nnc(-c3ccccc3)cc21` was tested, and the inhibition was -56.8% (inactive).
For `Cc1ccc(S(=O)(=O)Nc2ccc3ncccc3c2)cc1`, the inhibition was 56.7% (active).
In the case of `N#CC(=C1SC=CS1)c1nc(-c2ccccc2)cs1`, the inhibition is reported as -59.7% (inactive).
`Cc1ccc(F)cc1NC(=O)Cc1nn(C)c(=O)c2ccccc12` was tested, and the inhibition was 53.5% (active).
With `CC(C)(C)NC(=O)Cn1nnc(-c2ccccc2Cl)n1` the inhibition was -65.9% (inactive).
`COc1ccc(CN(C(=O)c2cccs2)c2nccs2)cc1OC` was tested, and the inhibition was -6.9% (inactive).
With `CCOC(=O)/C=c1\s/c(=C\c2ccccc2OC)c(=O)n1CC(=O)N1CCOCC1` the inhibition was 3.7% (inactive).
For `O=C(Nc1cccc(Cl)c1)OCc1ccccn1`, the inhibition was -69.9% (inactive).
In the case of `COC(=O)c1ccc(C2NC(=O)NC(C)=C2C(=O)N(C)C)cc1` (stereo not given), the inhibition is reported as 29.5% (inactive).
`O=C(C1CCN(c2nnc(-n3cccc3)s2)CC1)N1CCc2ccccc2C1` was tested, and the inhibition was 8.1% (inactive).
`Cc1cc2nc(-c3ccc(NC(=O)c4cccnc4)cc3)oc2cc1C` was tested, and the inhibition was -71.6% (inactive).
`Cc1cc(Cl)c(S(=O)(=O)Nc2ccc3c(c2)OCCO3)cc1OCC(N)=O` was tested, and the inhibition was 22.5% (inactive).
`CCc1c(C)sc(NC(=O)c2ccc(Br)o2)c1C(=O)OC` was tested, and the inhibition was 3.7% (inactive).
With `CC(C)OCCCNc1ncnc2c1[nH]c1ccc(F)cc12` the inhibition was 75.5% (active).
With `CCC(CC)C(=O)Nc1cccc(C(=O)N2CCCC2)c1` the inhibition was -11% (inactive).
With `COc1ccc(C)c2sc(=NC(=O)c3ccc(C#N)cc3)n(C)c12` the inhibition was -84.6% (inactive).
For `COc1ccc(N=Cc2c(O)[nH]c3ccccc23)cc1OC`, the inhibition was -55.7% (inactive).
With `O=C(O)C1OC(C(=O)O)C2C1C(F)(F)C2(F)F` (stereo not given) the inhibition was 1.7% (inactive).
For `Nc1ccc(-c2nnc(-c3ccc(-c4ccccc4)cc3)o2)cc1`, the inhibition was -60.7% (inactive).
In the case of `Cc1nc2nc(COc3ccccc3)[nH]n2c(=O)c1C`, the inhibition is reported as -0.2% (inactive).
For `O=C(O)CC(c1ccccc1)n1cnnn1` (stereo not given), the inhibition was 15.8% (inactive).
With `CC(=O)Nc1ccc(S(=O)(=O)N2CCN(CCCOc3cc(C)ccc3C)CC2)cc1` the inhibition was 13.3% (inactive).
With `O=C(O)CCC(=O)NCc1ccc2[nH]c3c(c2c1)CCCC3` the inhibition was 11.8% (inactive).
`Cc1ccc(Cc2nc(-c3cccc(C)c3)no2)cc1` was tested, and the inhibition was -51.5% (inactive).
With `CCOc1ccccc1N(CC(=O)NC1CCCCC1)C(=O)CCCC(=O)Nc1ccccn1` the inhibition was -9% (inactive).
`O=C(Cn1c(-c2cncs2)nc2ccccc21)NC1CCCC1` was tested, and the inhibition was 19.7% (inactive).
`COC(=O)Cc1cc(=O)n(-c2nc3ccccc3s2)[nH]1` was tested, and the inhibition was 10.2% (inactive).
`Cc1cc(C)nc(NC(=O)Nc2ccccc2C(F)(F)F)n1` was tested, and the inhibition was -29% (inactive).
In the case of `Cc1ccc(Oc2nc3ccccc3n3c(C)nnc23)cc1`, the inhibition is reported as -9.5% (inactive).
For `COc1ccc(-c2cc(C(F)(F)F)nc(S(C)(=O)=O)n2)cc1OC`, the inhibition was 60.9% (active).
With `COc1ccccc1CNC(=O)C1CCN(c2nc3ccccc3o2)CC1` the inhibition was 14% (inactive).
In the case of `O=C1c2oc3ccccc3c(=O)c2C(c2cccc(O)c2)N1c1ccccn1` (stereo not given), the inhibition is reported as -9.5% (inactive).
In the case of `COc1ccc(Nc2oc(-c3ccccc3Cl)nc2C#N)cc1`, the inhibition is reported as -98.6% (inactive).
In the case of `COc1ccc(-c2nc(-c3ccccc3)no2)c(OC)c1`, the inhibition is reported as 78.4% (active).
With `CCOC(=O)c1ccc(NC(=O)Cn2nnc(-c3ccc(C)cc3)n2)cc1` the inhibition was -41.7% (inactive).
For `O=c1cc(-c2ccccc2)nc(N2CCCCC2)[nH]1`, the inhibition was -0.2% (inactive).
In the case of `Cc1cccc2nc(CNc3ccc(F)cc3)cn12`, the inhibition is reported as -1% (inactive).
In the case of `CC1CN(c2cc(=O)n(-c3cccc(Br)c3)c(=O)[nH]2)CC(C)O1` (stereo not given), the inhibition is reported as 29.5% (inactive).
For `COc1ccc(-n2ncc3c(N4CCCc5ccccc54)ncnc32)cc1`, the inhibition was -50.2% (inactive).
In the case of `COc1ccc(N2CCN(C(=O)CSc3nc4cc(OC)c(OC)cc4cc3C#N)CC2)cc1`, the inhibition is reported as 8.5% (inactive).
`CCN1C(=O)/C(=C2\SC(N3CCCCC3)=NC2=O)c2ccccc21` was tested, and the inhibition was -84.9% (inactive).
In the case of `Cc1oc2nc(SCC(=O)NCc3cccnc3)nc(N)c2c1C`, the inhibition is reported as 72.8% (active).
In the case of `CCOc1cc(C(=S)N2CCOCC2)ccc1O`, the inhibition is reported as 8.5% (inactive).
In the case of `Fc1ccccc1OCCSc1nc2ccccc2o1`, the inhibition is reported as -26.2% (inactive).
For `CS(=O)(=O)c1ccc2nc(NC(=O)C3C4C=CC(C4)C3C(=O)O)sc2c1` (stereo not given), the inhibition was 0.6% (inactive).
With `CCOC(=O)CCCNC(=O)CN1C(=O)NC(CCc2ccccc2)C1=O` (stereo not given) the inhibition was -7.9% (inactive).
In the case of `Cc1nc2ccc(S(=O)(=O)NCC(=O)NCCN3CCCCC3C)cc2s1` (stereo not given), the inhibition is reported as 6.1% (inactive).
In the case of `COC(=O)c1ccc(NC(=O)c2ccco2)cc1`, the inhibition is reported as -77.4% (inactive).
For `CCSc1nc(C)nc2c1oc1ccccc12`, the inhibition was -1% (inactive).
With `Cc1noc(C)c1S(=O)(=O)Nc1ccc(C(=O)O)cc1` the inhibition was -7.4% (inactive).
